The record followed here is ChEMBL document CHEMBL5661974, “Pharmacologic characterization of a potent inhibitor of class I phosphatidylinositide 3-kinases” (Cancer Res, 2007).

Data set [1] can be described thus: Cmax in BALB/C mouse plasma at 50 mg/kg, ip by LC-MS/MS analysis. The note with it: in vivo. The format is ADME, organism-based. In short, it runs like this: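 Female BALB/c mice, 6–8 weeks old, dosed i.p. at 50 mg/kg in 20% […] β-cyclodextrin in saline, 0.1 mL/10 g. Serial blood samples; plasma was methanol-precipitated with an analogue internal standard. LC-MS/MS multiple reaction monitoring, external calibration 2–20,000 nmol/L. Noncompartmental analysis, model 200.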

Data set [2] deals with PC-3. Nature of the data set: Antitumor activity against PTEN null human PC-3 cells xenografted male Ncr model assessed as T/C at 30 mg/kg, ip administered once a daily for 14 days relative to control. The format is functional. To be noted: time 14 day. For orientation: Xenograft models place foreign cells or tissue in a host animal.
Data set [3] deals with U-87 MG. Nature of the data set: Inhibition of recombinant PI3K in human U-87MG cells assessed as phosphorylation of AKT at ser473 at 5 times of GI50 concentration within 15 mins treatment by immunoblot analysis. The format is cell-based.
Data set [4] is described as follows: Inhibition of recombinant human PI3K in cricetulus griseus CHO cells expressing GFP-tagged AKT2 assessed as translocation to the plasma membrane following IGF-1 stimulation by fluorescence assay. In short, it runs like this:
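CHO cells expressing GFP-tagged AKT1, AKT2, AKT3 or PDK1, held in 0.05% serum with 0.1% BSA and stimulated with 100 nmol/L IGF-1. Plasma-membrane translocation was read by automated fluorescence imaging, with IC50 from concentration-response curves; Z' above 0.5.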

For data set [5], the system named is MDA-MB-468. Nature of the data set: Antitumor activity against PTEN null human MDA-MB-468 cells xenografted female Ncr model assessed as T/C at 40 mg/kg, ip administered once a daily for 40 days relative to control. To be noted: time 40 day. The class given is functional.
In data set [6] the test system is PC-3. Nature of the data set: Antitumor activity against PTEN null human PC-3 cells xenografted male Ncr model assessed as T/C at 30 mg/kg, ip administered twice a daily for 14 days relative to control. The class given is functional. The note with it: time 14 day.
A short description of data set [7]: Drug metabolism in mouse microsomes incubated for 30 mins by LC-MS/MS analysis. The class given is ADME, Microsome. To be noted: read-out: Drug metabolism. In short, it runs like this:
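Mouse or human microsomes incubated 30 min with inhibitor at 1 or 10 μmol/L. Metabolite detection by LC-MS/MS on an ion trap, with a 10–90% methanol gradient over 6 min and scan range 50–1,000 amu.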

Data set [8] concerns IGROV-1. Nature of the data set: Antitumor activity against PIK3CA mutant human IGROV-1 cells xenografted female Ncr model assessed as T/C at 70 mg/kg, ip administered once a daily for 14 days relative to control. To be noted: time 14 day. The format is functional.
For data set [9], the system named is A549. Nature of the data set: Antiproliferative activity against human A549 cells harboring AKT assessed as cell growth inhibition incubated for 96 hrs by SRB assay. The format is functional. Background: The SRB assay estimates cell density from bound dye.
The test system of data set [10] is HCT-116. In words: Antitumor activity against PIK3CA mutant human HCT-116 cells xenografted female Ncr model assessed as T/C at 30 mg/kg, ip administered twice a daily for 14 days relative to control. The class given is functional. The note with it: time 14 day.
Data set [11] in a line: AUClast in BALB/C mouse spleen at 2.5 mg/kg, iv by LC-MS/MS analysis. The class given is ADME, organism-based. In short, it runs like this: (§1)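 Female BALB/c mice, 6–8 weeks old, given 2.5 mg/kg i.v. in 10% DMSO, 0.5% Tween 20 in saline. Plasma came from serial bleeds; tissues were homogenized in 2 or 3 volumes PBS. Samples were methanol-precipitated with an analogue internal standard, then LC-MS/MS by multiple reaction monitoring against an 8-point external calibration of 2–20,000 nmol/L. Parameters came from WinNonlin noncompartmental analysis, model 201 for plasma and model 200 for tissues.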

A short description of data set [12]: Tmax in BALB/C mouse kidney at 2.5 mg/kg, iv by LC-MS/MS analysis. The class given is ADME, organism-based. In short, it runs like this:
as §1

The nature of data set [13]: Tmax in BALB/C mouse spleen at 2.5 mg/kg, iv by LC-MS/MS analysis. The format is ADME, organism-based. A digest of the protocol:
as §1

The test system of data set [14] is MDA-MB-435. In words: Antiproliferative activity against human MDA-MB-435 cells harboring AKT assessed as cell growth inhibition incubated for 96 hrs by SRB assay. The format is functional.

The source made the active and inactive calls. The rule behind the calls is not given here. Bounds are passed on as bounds.

`Oc1cccc(-c2nc(N3CCOCC3)c3oc4ncccc4c3n2)c1` [PI-103] showed a Cmax in data set [1] of 6.68 µM. For the same compound, the T/C in data set [2] came out at 80.8%; in data set [5], 52.8%; in data set [6] it was 43.3%; in [8] it was 74.7%; in data set [10], 28%. For the same compound, in [3], the inhibition result was “Active”. Moreover, in data set [4], the IC50 worked out at 13 nM. Further, the metabolised at 0.5 h in data set [7] was over 70%. For the same compound, the results for the GI50 in data set [9] and in [14] were 210 nM and 130 nM, respectively. In [11], this compound showed an AUC(0-t) of 0.406 µM·h. For the same compound, the Tmax in data set [12] and in data set [13] was 4.98 min in each case.

Broadly, the Cmax is the peak of the concentration-time curve. By T/C is commonly meant the result in the treated group divided by that in the control group, in per cent. Broadly, the IC50 is the concentration that gives 50% inhibition. In general, GI50 refers to the concentration that inhibits growth by half. In general, AUC(0-t) refers to the area under the concentration-time curve up to a stated or last time point. Higher therefore signals more exposure. As usually defined, the Tmax is the time from dosing to the highest level.
